As a reminder, the EC50 is the concentration at which the effect is half-maximal. In general, IC50 refers to the point on the concentration scale where inhibition reaches its midpoint. Broadly, the Ki is a measure of affinity in units of concentration, obtained from inhibition or displacement.

Metabotropic glutamate receptor 2, sequence (P31421 whole entry): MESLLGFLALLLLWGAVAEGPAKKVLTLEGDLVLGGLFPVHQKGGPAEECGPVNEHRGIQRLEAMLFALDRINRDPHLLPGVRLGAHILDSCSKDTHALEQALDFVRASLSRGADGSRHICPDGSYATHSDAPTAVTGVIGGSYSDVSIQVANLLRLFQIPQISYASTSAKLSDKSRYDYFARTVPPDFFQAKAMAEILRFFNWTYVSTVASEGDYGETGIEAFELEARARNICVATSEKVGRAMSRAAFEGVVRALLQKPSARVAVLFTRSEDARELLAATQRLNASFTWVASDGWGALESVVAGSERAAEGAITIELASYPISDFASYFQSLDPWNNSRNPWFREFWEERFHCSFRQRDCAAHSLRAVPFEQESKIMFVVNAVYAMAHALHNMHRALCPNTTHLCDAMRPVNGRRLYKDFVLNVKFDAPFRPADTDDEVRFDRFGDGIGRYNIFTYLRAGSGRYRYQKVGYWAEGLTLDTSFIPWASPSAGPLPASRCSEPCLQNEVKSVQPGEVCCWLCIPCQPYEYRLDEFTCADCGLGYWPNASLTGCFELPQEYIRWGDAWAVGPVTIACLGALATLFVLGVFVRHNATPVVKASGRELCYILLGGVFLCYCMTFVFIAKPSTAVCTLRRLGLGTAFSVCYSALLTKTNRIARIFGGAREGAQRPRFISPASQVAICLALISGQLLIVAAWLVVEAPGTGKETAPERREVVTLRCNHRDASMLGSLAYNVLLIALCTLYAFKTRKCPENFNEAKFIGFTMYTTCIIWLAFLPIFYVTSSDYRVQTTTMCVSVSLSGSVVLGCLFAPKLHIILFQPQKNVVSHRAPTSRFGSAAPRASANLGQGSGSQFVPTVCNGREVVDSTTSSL
Metabotropic glutamate receptor 4, sequence (P31423 whole entry): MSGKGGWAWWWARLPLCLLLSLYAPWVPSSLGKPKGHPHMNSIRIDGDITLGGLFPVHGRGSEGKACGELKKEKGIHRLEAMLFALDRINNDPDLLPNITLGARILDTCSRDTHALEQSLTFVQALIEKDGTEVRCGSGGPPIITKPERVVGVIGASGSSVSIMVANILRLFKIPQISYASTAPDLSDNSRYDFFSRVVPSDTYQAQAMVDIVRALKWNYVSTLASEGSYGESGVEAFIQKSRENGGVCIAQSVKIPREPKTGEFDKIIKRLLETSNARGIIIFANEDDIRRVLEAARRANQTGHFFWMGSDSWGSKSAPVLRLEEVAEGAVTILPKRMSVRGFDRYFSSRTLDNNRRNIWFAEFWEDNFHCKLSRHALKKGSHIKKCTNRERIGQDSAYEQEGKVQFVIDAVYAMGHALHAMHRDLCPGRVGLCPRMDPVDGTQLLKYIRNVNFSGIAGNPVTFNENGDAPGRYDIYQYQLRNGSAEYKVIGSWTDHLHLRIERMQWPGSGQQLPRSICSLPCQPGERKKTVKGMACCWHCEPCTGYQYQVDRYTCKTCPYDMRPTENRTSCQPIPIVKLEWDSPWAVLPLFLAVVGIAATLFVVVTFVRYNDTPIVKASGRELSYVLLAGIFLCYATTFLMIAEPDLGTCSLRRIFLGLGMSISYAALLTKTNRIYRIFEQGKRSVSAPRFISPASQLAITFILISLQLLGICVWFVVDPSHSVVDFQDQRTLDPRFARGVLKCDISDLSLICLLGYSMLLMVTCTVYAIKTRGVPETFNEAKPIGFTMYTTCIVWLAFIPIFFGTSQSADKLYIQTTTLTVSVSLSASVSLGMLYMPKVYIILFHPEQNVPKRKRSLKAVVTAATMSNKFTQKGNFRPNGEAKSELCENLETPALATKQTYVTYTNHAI
Glutamate receptor 4 (Rattus norvegicus), sequence (P19493 whole entry): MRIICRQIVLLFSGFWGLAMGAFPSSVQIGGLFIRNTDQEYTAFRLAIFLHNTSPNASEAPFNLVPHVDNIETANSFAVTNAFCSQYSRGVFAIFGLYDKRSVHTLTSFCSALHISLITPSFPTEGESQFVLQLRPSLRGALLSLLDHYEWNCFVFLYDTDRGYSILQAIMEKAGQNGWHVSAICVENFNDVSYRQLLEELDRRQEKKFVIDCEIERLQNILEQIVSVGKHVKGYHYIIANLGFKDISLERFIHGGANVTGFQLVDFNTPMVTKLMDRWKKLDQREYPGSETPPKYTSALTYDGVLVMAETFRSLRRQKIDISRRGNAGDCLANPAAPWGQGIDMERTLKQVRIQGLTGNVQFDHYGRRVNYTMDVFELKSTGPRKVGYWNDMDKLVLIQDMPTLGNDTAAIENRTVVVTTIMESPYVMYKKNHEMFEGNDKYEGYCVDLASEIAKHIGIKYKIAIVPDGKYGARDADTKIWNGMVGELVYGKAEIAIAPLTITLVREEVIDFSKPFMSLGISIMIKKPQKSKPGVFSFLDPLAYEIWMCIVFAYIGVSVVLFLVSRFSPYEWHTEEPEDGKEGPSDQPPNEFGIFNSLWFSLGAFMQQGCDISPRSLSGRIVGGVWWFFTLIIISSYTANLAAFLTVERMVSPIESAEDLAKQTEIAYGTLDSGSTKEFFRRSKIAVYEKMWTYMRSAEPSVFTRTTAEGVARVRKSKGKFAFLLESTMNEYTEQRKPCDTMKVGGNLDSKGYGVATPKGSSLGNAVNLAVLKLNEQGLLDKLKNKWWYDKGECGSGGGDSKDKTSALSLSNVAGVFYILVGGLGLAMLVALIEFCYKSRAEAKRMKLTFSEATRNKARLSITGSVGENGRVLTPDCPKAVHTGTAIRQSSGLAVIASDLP
Glutamate receptor ionotropic, kainate 1, sequence (P22756 whole entry): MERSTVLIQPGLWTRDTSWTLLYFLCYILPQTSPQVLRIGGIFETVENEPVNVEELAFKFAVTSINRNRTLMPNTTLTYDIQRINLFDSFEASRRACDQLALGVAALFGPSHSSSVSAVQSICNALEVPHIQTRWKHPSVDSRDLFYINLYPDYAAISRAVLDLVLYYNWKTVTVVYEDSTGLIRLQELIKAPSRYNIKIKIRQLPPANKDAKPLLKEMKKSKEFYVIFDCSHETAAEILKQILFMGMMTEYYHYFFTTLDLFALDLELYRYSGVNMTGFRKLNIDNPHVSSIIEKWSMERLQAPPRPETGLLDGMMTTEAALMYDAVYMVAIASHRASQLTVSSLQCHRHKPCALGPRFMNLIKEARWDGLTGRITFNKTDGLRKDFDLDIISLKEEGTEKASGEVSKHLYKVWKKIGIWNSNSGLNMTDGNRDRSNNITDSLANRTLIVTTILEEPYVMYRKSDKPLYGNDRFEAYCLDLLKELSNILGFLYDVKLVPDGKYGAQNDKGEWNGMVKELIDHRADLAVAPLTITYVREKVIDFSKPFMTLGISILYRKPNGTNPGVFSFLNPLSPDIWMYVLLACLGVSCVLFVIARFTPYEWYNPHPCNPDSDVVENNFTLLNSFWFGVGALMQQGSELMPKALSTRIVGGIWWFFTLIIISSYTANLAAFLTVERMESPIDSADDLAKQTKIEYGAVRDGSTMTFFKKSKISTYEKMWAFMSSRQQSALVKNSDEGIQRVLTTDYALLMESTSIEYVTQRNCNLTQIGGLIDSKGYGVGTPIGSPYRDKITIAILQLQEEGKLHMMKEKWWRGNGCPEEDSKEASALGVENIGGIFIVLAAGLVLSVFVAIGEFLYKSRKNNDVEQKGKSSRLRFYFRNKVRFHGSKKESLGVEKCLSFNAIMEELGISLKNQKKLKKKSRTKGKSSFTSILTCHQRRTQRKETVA
Glutamate receptor 2 (Rattus norvegicus), sequence (P19491 whole entry): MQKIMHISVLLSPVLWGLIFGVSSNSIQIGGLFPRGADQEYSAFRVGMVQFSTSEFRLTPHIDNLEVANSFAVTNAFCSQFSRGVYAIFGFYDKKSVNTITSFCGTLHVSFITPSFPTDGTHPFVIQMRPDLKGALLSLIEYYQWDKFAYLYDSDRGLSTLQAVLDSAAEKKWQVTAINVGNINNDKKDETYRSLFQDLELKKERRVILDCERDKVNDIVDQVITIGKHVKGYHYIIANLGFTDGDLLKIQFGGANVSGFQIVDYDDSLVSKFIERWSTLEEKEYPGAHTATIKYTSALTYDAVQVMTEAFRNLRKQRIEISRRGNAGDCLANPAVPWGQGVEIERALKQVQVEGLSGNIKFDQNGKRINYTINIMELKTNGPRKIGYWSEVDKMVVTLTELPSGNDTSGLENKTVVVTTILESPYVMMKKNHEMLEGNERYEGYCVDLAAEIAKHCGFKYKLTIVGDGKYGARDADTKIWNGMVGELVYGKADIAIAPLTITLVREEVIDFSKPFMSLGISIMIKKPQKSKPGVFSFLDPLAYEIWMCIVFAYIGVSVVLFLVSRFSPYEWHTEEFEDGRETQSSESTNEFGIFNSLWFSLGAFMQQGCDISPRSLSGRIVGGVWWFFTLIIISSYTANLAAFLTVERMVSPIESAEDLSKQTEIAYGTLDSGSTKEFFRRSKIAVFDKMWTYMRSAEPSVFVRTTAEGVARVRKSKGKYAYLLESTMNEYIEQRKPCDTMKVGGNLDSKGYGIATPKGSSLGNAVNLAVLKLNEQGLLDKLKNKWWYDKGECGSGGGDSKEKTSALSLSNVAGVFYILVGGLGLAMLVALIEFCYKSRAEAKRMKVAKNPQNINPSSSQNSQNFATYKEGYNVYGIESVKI

One assay concerns the target Metabotropic glutamate receptor 2 (Rattus norvegicus, UniProt P31421). In words: Activity at rat cloned mGluR2 expressed in CHO cells assessed as effect on cAMP accumulation. In kind it is functional, cell-based.
Details: not given
The method, boiled down: (§1)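 Second-messenger functional assay on rat mGluR1a (group I), mGluR2 (group II) and mGluR4 (group III) expressed in CHO cells. EC50 in µM with pEC50, reported as mean [pEC50 ± SEM] of at least three independent experiments.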
In general terms: Cyclic AMP is a second messenger, typically raised through Gs and lowered through Gi signalling.
As to `NC(C(=O)O)C1CC(O)=NO1` (racemic; form 2) [TRICHOLOMIC ACID], the EC50 came to 100 µM.
Consider `N[C@H](C(=O)O)[C@@H]1CC(O)=NO1`, for which the EC50 is above 1000 µM.
Regarding `N[C@H](C(=O)O)[C@H]1CC(O)=NO1`, the EC50 came to 84 µM.
For the compound `N[C@@H](C(=O)O)[C@@H]1CC(O)=NO1`, the EC50 was above 1000 µM.

A further assay deals with Glutamate NMDA receptor. As to the kind of experiment: Displacement of [3H]CGP-39653 from NMDA receptor in rat cortical membrane. In kind it is cell membranes.
Details: not given
The method, boiled down: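 NMDA receptor binding on rat cortical membranes prepared by the Ransom and Stec method, with [3H]CGP39653 as radioligand. Ki in µM reported as mean [pKi ± SEM] of at least three individual experiments.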
`NC(C(=O)O)C1CC(O)=NO1` (racemic; form 2) [TRICHOLOMIC ACID] returned a 50% inhibitory concentration (IC50) of 73 µM.
`N[C@H](C(=O)O)[C@@H]1CC(O)=NO1` showed a Ki of 41 µM.
Regarding `N[C@H](C(=O)O)[C@H]1CC(O)=NO1`, affinity was put at a Ki of 95 µM and the “Log Ki” value is -4.03.
In turn, `N[C@@H](C(=O)O)[C@@H]1CC(O)=NO1` gave a Ki of 75 µM.

Molecular target in another assay: not listed separately
As to the kind of experiment: Displacement of [3H]AMPA from AMPA receptor in rat cortical membrane.
Details: not given
In kind it is cell membranes. The essentials:
(§2)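 Competition binding on rat cortical membranes prepared by the Ransom and Stec method, using [3H]AMPA (AMPA receptors) or [3H]KA (kainate receptors). IC50 in µM reported as mean [pIC50 ± SEM] of at least three individual experiments.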
(In general: Loss of bound radioactivity is the signal in a displacement assay; it reports binding, not function.)
Turning to `NC(C(=O)O)C1CC(O)=NO1` (racemic; form 2) [TRICHOLOMIC ACID], the IC50 was 19 µM and the “Log IC50” value is on record as -4.73.
Consider `N[C@H](C(=O)O)[C@@H]1CC(O)=NO1`, for which the half-maximal inhibitory concentration (IC50) amounted to 0.95 µM and the “Log IC50” value is given as -6.02.
Take `N[C@H](C(=O)O)[C@H]1CC(O)=NO1`: the half-inhibitory concentration (IC50) is above 100 µM.
`N[C@@H](C(=O)O)[C@@H]1CC(O)=NO1`: the concentration for half-maximal inhibition (IC50) was found to be 12 µM and the “Log IC50” value is -4.92.

Molecular target in another assay: not listed separately
In words: Displacement of [3H]KA from kainate receptor in rat cortical membrane. In kind it is cell membranes.
Details: not given
The method, boiled down:
as §2
For `NC(C(=O)O)C1CC(O)=NO1` (racemic; form 2) [TRICHOLOMIC ACID], the concentration for half-maximal inhibition (IC50) came out at 6 µM and the “Log IC50” value is -5.22.
Turning to `N[C@H](C(=O)O)[C@@H]1CC(O)=NO1`, the concentration for half-maximal inhibition (IC50) was found to be 0.29 µM and the “Log IC50” value is recorded as -6.55.
For the compound `N[C@H](C(=O)O)[C@H]1CC(O)=NO1`, the half-inhibitory concentration (IC50) came out at 36 µM and the “Log IC50” value is recorded as -4.45.
As to `N[C@@H](C(=O)O)[C@@H]1CC(O)=NO1`, the IC50 turned out to be 11 µM and the “Log IC50” value is -4.95.

For another assay, the target named is Glutamate receptor 1 (Rattus norvegicus) (UniProt P19490). In words: Activity at rat cloned iGluR1 expressed in human HEK293 cells by calcium imaging assay relative to L-glutamate. The format is cell-based. The arrangement: concentration or dose not given beside the values.
Details: not given
The method, boiled down: (§3)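 Rat iGluR1–6 subtypes cloned and expressed in HEK cells: iGluR2, iGluR5 and iGluR6 as the Q forms; iGluR1–4 marked with subscript "i". Receptor activation was read by Fluo-4 calcium imaging.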
Turning to `N[C@H](C(=O)O)[C@@H]1CC(O)=NO1`, the Activity is 90%.
In the case of `N[C@H](C(=O)O)[C@H]1CC(O)=NO1`, the Activity came to 35%.
Regarding `N[C@@H](C(=O)O)[C@@H]1CC(O)=NO1`, the Activity came out at 13%.

The target in another assay is Glutamate receptor ionotropic, kainate 2 (Rattus norvegicus) (UniProt P42260). In words: Activity at rat cloned iGluR6 expressed in human HEK293 cells by calcium imaging assay relative to L-glutamate. In kind it is cell-based. Set-up: concentration or dose not given beside the values.
Details: not given
The essentials: as §3
For `N[C@H](C(=O)O)[C@@H]1CC(O)=NO1`, the Activity is 91%.
For the compound `N[C@H](C(=O)O)[C@H]1CC(O)=NO1`, the Activity was found to be 11%.
Turning to `N[C@@H](C(=O)O)[C@@H]1CC(O)=NO1`, the Activity was found to be 15%.

The target in another assay is Metabotropic glutamate receptor 1 (Rattus norvegicus, UniProt P23385). As to the kind of experiment: Activity at rat cloned mGluR1a expressed in CHO cells assessed as effect on cAMP accumulation. The format is functional, cell-based. The conditions noted are these: read-out: EC50. The essentials:
as §1
With `NC(C(=O)O)C1CC(O)=NO1` (racemic; form 2) [TRICHOLOMIC ACID], the half-maximal effective concentration (EC50) is 110 µM.
In the case of `N[C@H](C(=O)O)[C@@H]1CC(O)=NO1`, the EC50 is 610 µM.
Consider `N[C@H](C(=O)O)[C@H]1CC(O)=NO1`, for which the EC50 was 82 µM.
As to `N[C@@H](C(=O)O)[C@@H]1CC(O)=NO1`, the EC50 was above 1000 µM.

The same assay, now with this note: read-out: Log EC50 (converted).
On to `NC(C(=O)O)C1CC(O)=NO1` (racemic; form 2) [TRICHOLOMIC ACID], for which the EC50 is 79.4 µM.

In another assay the target is Glutamate receptor 4 (Rattus norvegicus, UniProt P19493). As to the kind of experiment: Activity at rat cloned iGluR4 expressed in human HEK293 cells by calcium imaging assay. In kind it is cell-based.
Glutamate receptor 4, sequence (P19493 whole entry): as the sequence (P19493 whole entry) above
Details: not given
The essentials: as §3
With `N[C@H](C(=O)O)[C@@H]1CC(O)=NO1`, the EC50 is 30 µM.
For the compound `N[C@H](C(=O)O)[C@H]1CC(O)=NO1`, the concentration for a half-maximal effect (EC50) was above 1000 µM.
`N[C@@H](C(=O)O)[C@@H]1CC(O)=NO1`: the EC50 is above 1000 µM.

The target in the next assay is Glutamate receptor 2 (Rattus norvegicus, UniProt P19491). In words: Activity at rat cloned iGluR2 expressed in human HEK293 cells by calcium imaging assay. The format is cell-based.
Glutamate receptor 2, sequence (P19491 whole entry): as the sequence (P19491 whole entry) above
Details: not given
On to `N[C@H](C(=O)O)[C@@H]1CC(O)=NO1`, for which the 50% effective concentration (EC50) was 480 µM.
With `N[C@H](C(=O)O)[C@H]1CC(O)=NO1`, the EC50 was above 1000 µM.
With `N[C@@H](C(=O)O)[C@@H]1CC(O)=NO1`, the half-maximal effective concentration (EC50) is above 1000 µM.

A further assay has as its target Glutamate receptor ionotropic, kainate 1 (Rattus norvegicus, UniProt P22756). In words: Activity at rat cloned iGluR5 expressed in human HEK293 cells by calcium imaging assay. In kind it is cell-based.
Details: not given
In the case of `N[C@H](C(=O)O)[C@@H]1CC(O)=NO1`, the half-maximal effective concentration (EC50) is 280 µM.
Regarding `N[C@H](C(=O)O)[C@H]1CC(O)=NO1`, the concentration giving a half-maximal response (EC50) was above 1000 µM.
On to `N[C@@H](C(=O)O)[C@@H]1CC(O)=NO1`, for which the EC50 is above 1000 µM.

In a further assay the target is Glutamate receptor 3 (Rattus norvegicus) (UniProt P19492). In words: Activity at rat cloned iGluR3 expressed in human HEK293 cells by calcium imaging assay relative to L-glutamate.
Details: not given
The arrangement: concentration or dose not given beside the values. In kind it is cell-based. The essentials:
as §3
For the compound `N[C@H](C(=O)O)[C@@H]1CC(O)=NO1`, the Activity turned out to be 88%.
Still for that read-out and setting: the same measure for `N[C@H](C(=O)O)[C@H]1CC(O)=NO1`: 23%; for `N[C@@H](C(=O)O)[C@@H]1CC(O)=NO1`: 10%.

For the next assay, the target named is Glutamate receptor 3 (Rattus norvegicus, UniProt P19492). As to the kind of experiment: Activity at rat cloned iGluR3 expressed in human HEK293 cells by calcium imaging assay. In kind it is cell-based. The conditions noted are these: read-out: EC50. The essentials: as §3
`N[C@H](C(=O)O)[C@@H]1CC(O)=NO1`: the concentration giving a half-maximal response (EC50) was found to be 170 µM.
With `N[C@H](C(=O)O)[C@H]1CC(O)=NO1`, the EC50 was above 1000 µM.
On the same count and under the same terms, the same measure for `N[C@@H](C(=O)O)[C@@H]1CC(O)=NO1`: above 1000 µM.

Still in this assay, the particulars now being: read-out: Log EC50 (converted).
Consider `N[C@H](C(=O)O)[C@@H]1CC(O)=NO1`, for which the concentration giving a half-maximal response (EC50) was 155 µM.

Another assay concerns the target Glutamate receptor 1 (Rattus norvegicus, UniProt P19490). In words: Activity at rat cloned iGluR1 expressed in human HEK293 cells by calcium imaging assay. In kind it is cell-based.
Details: not given
The essentials: as §3
For the compound `N[C@H](C(=O)O)[C@@H]1CC(O)=NO1`, the EC50 was 120 µM.
As for `N[C@H](C(=O)O)[C@H]1CC(O)=NO1`, the EC50 was above 1000 µM.
For the compound `N[C@@H](C(=O)O)[C@@H]1CC(O)=NO1`, the concentration for a half-maximal effect (EC50) was above 1000 µM.

The next assay concerns the target Metabotropic glutamate receptor 4 (Rattus norvegicus, UniProt P31423). As to the kind of experiment: Activity at rat cloned mGluR4 expressed in CHO cells assessed as effect on cAMP accumulation. In kind it is functional, cell-based.
Details: not given
The essentials: as §1
Regarding `N[C@H](C(=O)O)[C@@H]1CC(O)=NO1`, the EC50 is above 1000 µM.
In the case of `N[C@H](C(=O)O)[C@H]1CC(O)=NO1`, the EC50 was above 1000 µM.
On the same count and under the same terms, the same measure for `N[C@@H](C(=O)O)[C@@H]1CC(O)=NO1`: above 1000 µM.

The next assay has as its target Glutamate receptor ionotropic, kainate 2 (Rattus norvegicus, UniProt P42260). In words: Activity at rat cloned iGluR6 expressed in human HEK293 cells by calcium imaging assay. The format is cell-based.
Details: not given
The essentials:
as §3
Consider `N[C@H](C(=O)O)[C@@H]1CC(O)=NO1`, for which the EC50 was determined as 82 µM.
For the compound `N[C@H](C(=O)O)[C@H]1CC(O)=NO1`, the EC50 is above 1000 µM.
On the same count and under the same terms, the same measure for `N[C@@H](C(=O)O)[C@@H]1CC(O)=NO1`: above 1000 µM.

A further assay has as its target Glutamate receptor 2 (Rattus norvegicus) (UniProt P19491). As to the kind of experiment: Activity at rat cloned iGluR2 expressed in human HEK293 cells by calcium imaging assay relative to L-glutamate. In kind it is cell-based. Set-up: concentration or dose not given beside the values.
Details: not given
The essentials: as §3
Take `N[C@H](C(=O)O)[C@@H]1CC(O)=NO1`: the Activity was found to be 74%.
For the compound `N[C@H](C(=O)O)[C@H]1CC(O)=NO1`, the Activity came out at 20%.
The same measure, in the same setting: the same measure for `N[C@@H](C(=O)O)[C@@H]1CC(O)=NO1`: 14%.

In another assay the target is Glutamate receptor ionotropic, kainate 1 (Rattus norvegicus) (UniProt P22756). As to the kind of experiment: Activity at rat cloned iGluR5 expressed in human HEK293 cells by calcium imaging assay relative to L-glutamate. The arrangement: concentration or dose not given beside the values.
Glutamate receptor ionotropic, kainate 1 (Rattus norvegicus), sequence (P22756 whole entry): as the sequence (P22756 whole entry) above
Details: not given
In kind it is cell-based. The method, boiled down: as §3
For the compound `N[C@H](C(=O)O)[C@@H]1CC(O)=NO1`, the Activity was determined as 91%.
With `N[C@H](C(=O)O)[C@H]1CC(O)=NO1`, the Activity stood at 12%.
As for `N[C@@H](C(=O)O)[C@@H]1CC(O)=NO1`, the Activity was determined as 8%.

A further assay addresses Glutamate receptor 4 (Rattus norvegicus) (UniProt P19493). As to the kind of experiment: Activity at rat cloned iGluR4 expressed in human HEK293 cells by calcium imaging assay relative to L-glutamate. The arrangement: concentration or dose not given beside the values. In kind it is cell-based.
Details: not given
The essentials: as §3
`N[C@H](C(=O)O)[C@@H]1CC(O)=NO1`: the Activity amounted to 91%.
As to `N[C@H](C(=O)O)[C@H]1CC(O)=NO1`, the Activity came out at 90%.
For `N[C@@H](C(=O)O)[C@@H]1CC(O)=NO1`, the Activity turned out to be 7%.

For the origin of these results see ChEMBL document CHEMBL1142433, “Synthesis and pharmacological characterization at glutamate receptors of the four enantiopure isomers of tricholomic acid” (J Med Chem, 2008).
